# Experimental data from publication PMC9540525 (Cancer, 2022).
# Entries after “also recorded” stand apart in the source; their conditions may differ.
# Test: Phase 1 study CC-90011-ST-001: safety, adverse events
# Assay type: in vivo, human
# Method in brief: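 Treated population: all patients given at least one oral dose of test compound (once weekly, 28-day cycles; expansion 60 mg). Adverse events were graded by NCI CTCAE v4.03. Dose reductions were permitted in any cycle, including cycle 1. Treatment could be interrupted for up to 4 weeks, until toxicity returned to grade ≤1 or baseline.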
# [1] = dose escalation, n = 50, patients (%)
# [2] = dose expansion, NEN, n = 16, patients (%)
# [3] = dose expansion, R/R MZL, n = 3, patients (%)
# [4] = dose expansion, n = 19, patients (%)
structure (smiles),measurement,setting,value
COc1ccc(-c2c(-c3ccc(C#N)c(F)c3)nc(N3CCC(N)CC3)n(C)c2=O)cc1F [CC‐90011],TEAE any grade: Abdominal pain,[1],7 (14)
same,TEAE any grade: Acute kidney injury,[1],1 (2)
same,TEAE any grade: Anemia,[1],14 (28)
same,TEAE any grade: Arthralgia,[1],9 (18)
same,TEAE any grade: Back pain,[1],7 (14)
same,TEAE any grade: Bone pain,[1],1 (2)
same,TEAE any grade: Bronchitis,[1],2 (4)
same,TEAE any grade: Constipation,[1],11 (22)
same,TEAE any grade: Cough,[1],6 (12)
same,TEAE any grade: Decreased appetite,[1],10 (20)
same,TEAE any grade: Diarrhea,[1],10 (20)
same,TEAE any grade: Dizziness,[1],3 (6)
same,TEAE any grade: Dysgeusia,[1],3 (6)
same,TEAE any grade: Dyspnea,[1],5 (10)
same,TEAE any grade: Epistaxis,[1],2 (4)
same,TEAE any grade: Fatigue/asthenia,[1],24 (48)
same,TEAE any grade: Headache,[1],5 (10)
same,TEAE any grade: Hepatic pain,[1],1 (2)
same,TEAE any grade: Hypokalemia,[1],5 (10)
same,TEAE any grade: Increased ALT,[1],6 (12)
same,TEAE any grade: Increased AST,[1],6 (12)
same,TEAE any grade: Lipase increased,[1],2 (4)
same,TEAE any grade: Musculoskeletal pain,[1],1 (2)
same,TEAE any grade: Nausea,[1],11 (22)
same,TEAE any grade: Neutropenia,[1],6 (12)
same,TEAE any grade: Peripheral sensory neuropathy,[1],2 (4)
same,TEAE any grade: Pruritus,[1],3 (6)
same,TEAE any grade: Pyrexia,[1],10 (20)
same,TEAE any grade: Sciatica,[1],1 (2)
same,TEAE any grade: Thrombocytopenia,[1],23 (46)
same,TEAE any grade: Tumor pain,[1],5 (10)
same,TEAE any grade: Vomiting,[1],14 (28)
same,TEAE any grade: ≥1 event,[1],48 (96)
same,TEAE grade 3/4: Abdominal pain,[1],0 (0)
same,TEAE grade 3/4: Acute kidney injury,[1],0 (0)
same,TEAE grade 3/4: Anemia,[1],3 (6)
same,TEAE grade 3/4: Arthralgia,[1],0 (0)
same,TEAE grade 3/4: Back pain,[1],0 (0)
same,TEAE grade 3/4: Bone pain,[1],1 (2)
same,TEAE grade 3/4: Bronchitis,[1],0 (0)
same,TEAE grade 3/4: Constipation,[1],0 (0)
same,TEAE grade 3/4: Cough,[1],0 (0)
same,TEAE grade 3/4: Decreased appetite,[1],1 (2)
same,TEAE grade 3/4: Diarrhea,[1],1 (2)
same,TEAE grade 3/4: Dizziness,[1],0 (0)
same,TEAE grade 3/4: Dysgeusia,[1],0 (0)
same,TEAE grade 3/4: Dyspnea,[1],0 (0)
same,TEAE grade 3/4: Epistaxis,[1],0 (0)
same,TEAE grade 3/4: Fatigue/asthenia,[1],1 (2)
same,TEAE grade 3/4: Headache,[1],0 (0)
same,TEAE grade 3/4: Hepatic pain,[1],0 (0)
same,TEAE grade 3/4: Hypokalemia,[1],1 (2)
same,TEAE grade 3/4: Increased ALT,[1],2 (4)
same,TEAE grade 3/4: Increased AST,[1],1 (2)
same,TEAE grade 3/4: Lipase increased,[1],2 (4)
same,TEAE grade 3/4: Musculoskeletal pain,[1],0 (0)
same,TEAE grade 3/4: Nausea,[1],0 (0)
same,TEAE grade 3/4: Neutropenia,[1],4 (8)
same,TEAE grade 3/4: Peripheral sensory neuropathy,[1],0 (0)
same,TEAE grade 3/4: Pruritus,[1],0 (0)
same,TEAE grade 3/4: Pyrexia,[1],0 (0)
same,TEAE grade 3/4: Sciatica,[1],0 (0)
same,TEAE grade 3/4: Thrombocytopenia,[1],12 (24)
same,TEAE grade 3/4: Tumor pain,[1],1 (2)
same,TEAE grade 3/4: Vomiting,[1],0 (0)
same,TEAE grade 3/4: ≥1 event,[1],24 (48)
same,TEAE leading to treatment discontinuation,dose expansion,No patients; also recorded: none of the TEAEs
same,febrile neutropenia,dose expansion,no febrile neutropenia was observed
same,"anemia leading to a dose reduction, patients","dose expansion, 19 patients",5%
same,"hematologic events leading to a dose interruption, patients","dose expansion, 19 patients",47%
same,"neutropenia leading to a dose reduction, patients","dose expansion, 19 patients",5%
same,patients with at least one TEAE leading to a dose interruption,"dose expansion, 19 patients",58%
same,patients with at least one TEAE leading to a dose reduction,"dose expansion, 19 patients",26%
same,"thrombocytopenia leading to a dose reduction, patients","dose expansion, 19 patients",26%
same,TRAE grade 3/4: Thrombocytopenia,"dose expansion, NEN cohort, n=16",6 n (%)
same,TEAE any grade: Abdominal pain,[2],0 (0)
same,TEAE any grade: Acute kidney injury,[2],1 (6)
same,TEAE any grade: Anemia,[2],6 (38)
same,TEAE any grade: Arthralgia,[2],6 (38)
same,TEAE any grade: Back pain,[2],1 (6)
same,TEAE any grade: Bone pain,[2],2 (13)
same,TEAE any grade: Bronchitis,[2],2 (13)
same,TEAE any grade: Constipation,[2],5 (31)
same,TEAE any grade: Cough,[2],3 (19)
same,TEAE any grade: Decreased appetite,[2],3 (19)
same,TEAE any grade: Diarrhea,[2],5 (31)
same,TEAE any grade: Dizziness,[2],2 (13)
same,TEAE any grade: Dysgeusia,[2],4 (25)
same,TEAE any grade: Dyspnea,[2],2 (13)
same,TEAE any grade: Epistaxis,[2],3 (19)
same,TEAE any grade: Fatigue/asthenia,[2],9 (56)
same,TEAE any grade: Headache,[2],0 (0)
same,TEAE any grade: Hepatic pain,[2],2 (13)
same,TEAE any grade: Hypokalemia,[2],2 (13)
same,TEAE any grade: Increased ALT,[2],0 (0)
same,TEAE any grade: Increased AST,[2],1 (6)
same,TEAE any grade: Lipase increased,[2],2 (13)
same,TEAE any grade: Musculoskeletal pain,[2],1 (6)
same,TEAE any grade: Nausea,[2],5 (31)
same,TEAE any grade: Neutropenia,[2],3 (19)
same,TEAE any grade: Peripheral sensory neuropathy,[2],2 (13)
same,TEAE any grade: Pruritus,[2],2 (13)
same,TEAE any grade: Pyrexia,[2],0 (0)
same,TEAE any grade: Sciatica,[2],2 (13)
same,TEAE any grade: Tumor pain,[2],0 (0)
same,TEAE any grade: Vomiting,[2],2 (13)
same,TEAE grade 3/4: Abdominal pain,[2],0 (0)
same,TEAE grade 3/4: Acute kidney injury,[2],0 (0)
same,TEAE grade 3/4: Anemia,[2],1 (6)
same,TEAE grade 3/4: Arthralgia,[2],0 (0)
same,TEAE grade 3/4: Back pain,[2],0 (0)
same,TEAE grade 3/4: Bone pain,[2],0 (0)
same,TEAE grade 3/4: Bronchitis,[2],0 (0)
same,TEAE grade 3/4: Constipation,[2],0 (0)
same,TEAE grade 3/4: Cough,[2],0 (0)
same,TEAE grade 3/4: Decreased appetite,[2],0 (0)
same,TEAE grade 3/4: Diarrhea,[2],0 (0)
same,TEAE grade 3/4: Dizziness,[2],0 (0)
same,TEAE grade 3/4: Dysgeusia,[2],0 (0)
same,TEAE grade 3/4: Dyspnea,[2],0 (0)
same,TEAE grade 3/4: Epistaxis,[2],0 (0)
same,TEAE grade 3/4: Headache,[2],0 (0)
same,TEAE grade 3/4: Hepatic pain,[2],1 (6)
same,TEAE grade 3/4: Hypokalemia,[2],0 (0)
same,TEAE grade 3/4: Increased ALT,[2],0 (0)
same,TEAE grade 3/4: Increased AST,[2],0 (0)
same,TEAE grade 3/4: Lipase increased,[2],0 (0)
same,TEAE grade 3/4: Musculoskeletal pain,[2],0 (0)
same,TEAE grade 3/4: Nausea,[2],0 (0)
same,TEAE grade 3/4: Peripheral sensory neuropathy,[2],0 (0)
same,TEAE grade 3/4: Pruritus,[2],0 (0)
same,TEAE grade 3/4: Pyrexia,[2],0 (0)
same,TEAE grade 3/4: Sciatica,[2],0 (0)
same,TEAE grade 3/4: Tumor pain,[2],0 (0)
same,TEAE grade 3/4: Vomiting,[2],0 (0)
same,TEAE any grade: Abdominal pain,[3],0 (0)
same,TEAE any grade: Acute kidney injury,[3],1 (33)
same,TEAE any grade: Anemia,[3],1 (33)
same,TEAE any grade: Arthralgia,[3],0 (0)
same,TEAE any grade: Back pain,[3],0 (0)
same,TEAE any grade: Bone pain,[3],1 (33)
same,TEAE any grade: Bronchitis,[3],0 (0)
same,TEAE any grade: Constipation,[3],1 (33)
same,TEAE any grade: Cough,[3],1 (33)
same,TEAE any grade: Decreased appetite,[3],0 (0)
same,TEAE any grade: Diarrhea,[3],0 (0)
same,TEAE any grade: Dizziness,[3],0 (0)
same,TEAE any grade: Dysgeusia,[3],0 (0)
same,TEAE any grade: Dyspnea,[3],1 (33)
same,TEAE any grade: Epistaxis,[3],0 (0)
same,TEAE any grade: Headache,[3],0 (0)
same,TEAE any grade: Hepatic pain,[3],0 (0)
same,TEAE any grade: Hypokalemia,[3],0 (0)
same,TEAE any grade: Increased ALT,[3],0 (0)
same,TEAE any grade: Increased AST,[3],0 (0)
same,TEAE any grade: Lipase increased,[3],0 (0)
same,TEAE any grade: Musculoskeletal pain,[3],0 (0)
same,TEAE any grade: Nausea,[3],1 (33)
same,TEAE any grade: Neutropenia,[3],1 (33)
same,TEAE any grade: Peripheral sensory neuropathy,[3],0 (0)
same,TEAE any grade: Pruritus,[3],0 (0)
same,TEAE any grade: Pyrexia,[3],0 (0)
same,TEAE any grade: Sciatica,[3],0 (0)
same,TEAE any grade: Tumor pain,[3],1 (33)
same,TEAE any grade: Vomiting,[3],0 (0)
same,TEAE grade 3/4: Abdominal pain,[3],0 (0)
same,TEAE grade 3/4: Acute kidney injury,[3],0 (0)
same,TEAE grade 3/4: Anemia,[3],0 (0)
same,TEAE grade 3/4: Arthralgia,[3],0 (0)
same,TEAE grade 3/4: Back pain,[3],0 (0)
same,TEAE grade 3/4: Bone pain,[3],0 (0)
same,TEAE grade 3/4: Bronchitis,[3],0 (0)
same,TEAE grade 3/4: Constipation,[3],0 (0)
same,TEAE grade 3/4: Cough,[3],0 (0)
same,TEAE grade 3/4: Decreased appetite,[3],0 (0)
same,TEAE grade 3/4: Diarrhea,[3],0 (0)
same,TEAE grade 3/4: Dizziness,[3],0 (0)
same,TEAE grade 3/4: Dysgeusia,[3],0 (0)
same,TEAE grade 3/4: Dyspnea,[3],0 (0)
same,TEAE grade 3/4: Epistaxis,[3],0 (0)
same,TEAE grade 3/4: Fatigue/asthenia,[3],0 (0)
same,TEAE grade 3/4: Headache,[3],0 (0)
same,TEAE grade 3/4: Hepatic pain,[3],0 (0)
same,TEAE grade 3/4: Hypokalemia,[3],0 (0)
same,TEAE grade 3/4: Increased ALT,[3],0 (0)
same,TEAE grade 3/4: Increased AST,[3],0 (0)
same,TEAE grade 3/4: Lipase increased,[3],0 (0)
same,TEAE grade 3/4: Musculoskeletal pain,[3],0 (0)
same,TEAE grade 3/4: Nausea,[3],0 (0)
same,TEAE grade 3/4: Peripheral sensory neuropathy,[3],0 (0)
same,TEAE grade 3/4: Pruritus,[3],0 (0)
same,TEAE grade 3/4: Pyrexia,[3],0 (0)
same,TEAE grade 3/4: Sciatica,[3],0 (0)
same,TEAE grade 3/4: Thrombocytopenia,[3],0 (0)
same,TEAE grade 3/4: Tumor pain,[3],0 (0)
same,TEAE grade 3/4: Vomiting,[3],0 (0)
same,TEAE any grade: ≥1 event,[4],19 (100)
same,TEAE grade 3/4: ≥1 event,[4],13 (68)
same,Serious TEAE: Anemia,"dose expansion, n=19",1 n (%)
same,Serious TEAE: Biliary tract infection,"dose expansion, n=19",1 n (%)
same,Serious TEAE: Chest pain,"dose expansion, n=19",1 n (%)
same,Serious TEAE: Fatigue,"dose expansion, n=19",1 n (%)
same,Serious TEAE: General health deterioration,"dose expansion, n=19",1 n (%)
same,Serious TEAE: Hepatic hemorrhage,"dose expansion, n=19",1 n (%)
same,Serious TEAE: Hepatic pain,"dose expansion, n=19",1 n (%)
same,Serious TEAE: Oxygen saturation decreased,"dose expansion, n=19",1 n (%)
same,Serious TEAE: Pulmonary hemorrhage,"dose expansion, n=19",1 n (%)
same,Serious TEAE: Respiratory failure,"dose expansion, n=19",1 n (%)
same,Serious TEAE: Thrombocytopenia,"dose expansion, n=19",1 n (%)
same,Serious TEAE: Upper respiratory tract infection,"dose expansion, n=19",1 n (%)
same,TEAE with an outcome of death,"dose expansion, upper respiratory tract infection, not considered treatment-related",One patient
same,new safety concerns or late toxicities with longer follow-up,follow-up of approximately 5 years and >4 years of treatment,No new safety concerns or late toxicities were identified
